Measurements as given in PubChem BioAssay.
“And” between values parts separate entries of the source, which are not always exact repeats. Identical values can stand only once. The source made the active and inactive calls. Unless noted, no rule for the calls is given here.

Key:
[1] = target: Pantothenate synthetase (Mycobacterium tuberculosis (strain ATCC 25618 / H37Rv)) (UniProt P9WIL5); test: Coupled enzyme confirmation of inhibitors against recombinant Mtb PanC (AID 375); details: coupled enzyme assay; at 10 µM, stronger effect = higher value;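 also: 0% = full reaction with vehicle and 100% = no enzyme background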
Sequence of Pantothenate synthetase (Mycobacterium tuberculosis (strain ATCC 25618 / H37Rv)) (P9WIL5 whole entry, looked up): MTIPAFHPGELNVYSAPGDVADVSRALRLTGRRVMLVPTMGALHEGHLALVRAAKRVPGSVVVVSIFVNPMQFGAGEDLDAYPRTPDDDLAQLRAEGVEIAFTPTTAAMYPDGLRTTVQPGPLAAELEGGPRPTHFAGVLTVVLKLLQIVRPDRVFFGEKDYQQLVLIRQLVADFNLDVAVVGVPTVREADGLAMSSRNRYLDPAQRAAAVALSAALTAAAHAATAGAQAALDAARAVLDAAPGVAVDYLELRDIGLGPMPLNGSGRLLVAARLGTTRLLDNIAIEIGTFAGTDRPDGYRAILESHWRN

[2] = Her2 expression decrease, cell viability multiplex – SKBR3 breast tumor cells, AlphaScreen, ATP viability, primary screen (AID 461;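 active = Her2 level under about 52% in both replicate screens, with viability over 70% of control, limit read from the data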;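 as to Her2 level: lower value means less Her2 protein in the cells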;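 as to viability: percent of carrier control wells set as 100% viability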); details: SKBR3 Her2 protein level, 18-24 h, measured here: SKBR3 viability, ATP luminescence, at 10 µM
[3] = target: Receptor tyrosine-protein kinase erbB-2 (Homo sapiens) (UniProt P04626); test: as above; details: 18-24 h, at 10 µM, stronger effect = lower value
Sequence of Receptor tyrosine-protein kinase erbB-2 (Homo sapiens) (P04626 whole entry, looked up): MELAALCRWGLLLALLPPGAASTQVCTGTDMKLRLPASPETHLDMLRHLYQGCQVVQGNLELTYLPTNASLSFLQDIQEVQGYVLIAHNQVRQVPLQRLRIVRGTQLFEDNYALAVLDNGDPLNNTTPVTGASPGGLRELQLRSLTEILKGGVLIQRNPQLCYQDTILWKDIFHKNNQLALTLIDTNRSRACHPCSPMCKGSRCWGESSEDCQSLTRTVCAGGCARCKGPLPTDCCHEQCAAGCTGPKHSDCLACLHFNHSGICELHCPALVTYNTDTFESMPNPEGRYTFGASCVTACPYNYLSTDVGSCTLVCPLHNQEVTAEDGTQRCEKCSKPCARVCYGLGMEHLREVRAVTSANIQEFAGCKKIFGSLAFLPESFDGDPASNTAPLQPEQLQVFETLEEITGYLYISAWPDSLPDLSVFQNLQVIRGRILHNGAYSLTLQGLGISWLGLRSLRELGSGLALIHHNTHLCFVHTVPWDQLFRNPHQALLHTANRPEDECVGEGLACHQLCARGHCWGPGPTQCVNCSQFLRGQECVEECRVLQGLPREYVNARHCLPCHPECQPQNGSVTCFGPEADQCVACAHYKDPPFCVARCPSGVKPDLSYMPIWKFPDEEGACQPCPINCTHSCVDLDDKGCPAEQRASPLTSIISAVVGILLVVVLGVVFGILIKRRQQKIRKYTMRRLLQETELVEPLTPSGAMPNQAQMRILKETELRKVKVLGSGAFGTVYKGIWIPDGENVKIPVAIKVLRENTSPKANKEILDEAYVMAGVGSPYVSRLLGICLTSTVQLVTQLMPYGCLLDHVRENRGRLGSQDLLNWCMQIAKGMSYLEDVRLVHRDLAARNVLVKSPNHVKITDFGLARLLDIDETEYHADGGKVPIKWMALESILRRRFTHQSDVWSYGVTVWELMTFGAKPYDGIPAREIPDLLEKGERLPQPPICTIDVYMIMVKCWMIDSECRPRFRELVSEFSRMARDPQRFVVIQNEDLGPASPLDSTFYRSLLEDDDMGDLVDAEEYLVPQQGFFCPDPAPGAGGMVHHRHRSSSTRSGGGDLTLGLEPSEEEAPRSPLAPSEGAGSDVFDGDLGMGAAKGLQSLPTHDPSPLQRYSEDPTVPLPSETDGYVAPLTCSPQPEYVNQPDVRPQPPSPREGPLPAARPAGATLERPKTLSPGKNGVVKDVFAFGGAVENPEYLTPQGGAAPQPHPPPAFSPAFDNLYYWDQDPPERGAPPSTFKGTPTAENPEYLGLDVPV

[4] = reduced viability of SK-BR-3 breast cancer cells – cell-based, 24 h, human, pilot screen (AID 572;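 active = viability at or below 10% of carrier control in both of two separate runs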;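 also: compound exposure lasted between 18 and 24 h rather than exactly 24 h; 100% = carrier-treated control wells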); details: SK-BR-3 viability, CellTiter-Glo luminescence, at 10 µM, stronger effect = lower value
[5] = HUVEC growth inhibition – cell-based, human, primary screen (AID 575;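 active = viability at or below 30% in both replicate assays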;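 also: 100% = median of untreated cell wells with 0.1% DMSO on each plate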); details: HUVEC proliferation, CellTiter-Glo luminescence, 72 h; at 10 µM; stronger effect = lower value
Summary of the method: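 Test system: primary human umbilical vein endothelial cells; medium: endothelial basal medium with 2% FBS plus growth supplements; dosing: 10 µM compound only; times: 72 h treatment at 37 °C; signal: CTG luminescence; read-out: % viability relative to median vehicle-well signal on each plate; control set: vehicle and MePR control wells; plate: 384-well, collagen-coated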

[6] = H69AR cell proliferation blockers – human, duplicate replicates, primary screen (AID 580;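 active = viability at or under a set limit in both replicates, limit being median viability minus 3 SD, cut at about 48% in these data, passing the limit was not always enough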;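 also: 100% = mean luminescence of untreated wells and 0% = no signal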); details: H69AR lung tumor cells viability, ATP luminescence, 72 h; at 10 µM; stronger effect = lower value
[7] = MRP1 drug-resistance reversers in H69AR cells – cell-based, doxorubicin co-treatment, pilot screen (AID 601;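 active = viability loss from added drug above about 55%, and viability with drug at most 40%, in both replicates, limit read from the data, passing the limit was not always enough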); details: CellTiter-Glo, 72 h, at 10 µM; for differential viability (reversal): stronger effect = higher value
[8] = yeast transport mutant growth inhibition pilot in 384-well plates, post-Golgi transport modulator project (AID 636; in the data active = inhibition above about 31%); details: absorbance 615 nm, about 18 h, stronger effect = higher value
[9] = growth suppression of yeast trafficking mutant, preliminary HTS, modulators of trafficking downstream of Golgi apparatus project, 1536-format plate, OD 615 nm (AID 637; in the data active = inhibition above about 30%); details: yeast transport mutant growth, absorbance 615 nm, 18 h; stronger effect = higher value
[10] = H69AR cells + 2 uM doxorubicin, measured here: viability with 2 uM doxorubicin, stronger effect = lower value
[11] = H69AR cells, compound alone cytotoxicity

Compound	inhibition [1]	viability [2] [%]	Her2 level [3]	viability [4]	viability [5]	viability [6]	differential viability (reversal) ([7]; H69AR cells + 2 uM doxorubicin)	viability [7, 10]	viability [7, 11]	inhibition [8]	inhibition [9]
Cc1cc(C)c(C(=O)CN2CCOCC2)c(C)c1	2% (inactive)	105	98.5% (inactive)	105% (inactive)	83.7% (inactive)	74% (inactive)	-6.78% (inactive)	80.7%	74%	-5.19% (inactive)	-0.33% (inactive)
Cc1ccc(C)c(NC(=O)CSc2nnc([C@@H](N)Cc3c[nH]c4ccccc34)o2)c1	6% (inactive)	101	94.5% (inactive)	101% (inactive)	86.9% (inactive)	106% (inactive)	13.5% (inactive)	92.9%	106%	-5.2% (inactive)	-4.13% (inactive)
CC(=O)C1C(=O)NC23CCCCC2C1c1ccccc1O3 (stereo not drawn)	0% (inactive)	88	91.5% (inactive)	88% (inactive)	109% (inactive)	99.3% (inactive)	4.31% (inactive)	95%	99.3%	-3.87% (inactive)	-0.16% (inactive)
O=C1C2CCCN2C(c2ccc(Cl)c(Cl)c2)N1c1ccccn1 (stereo not drawn)	0% (inactive)	128	102% (inactive)	128% (inactive)	107% (inactive)	97.4% (inactive)	11.4% (inactive)	86%	97.4%	-4.08% (inactive)	1.77% (inactive)
CC(C)OC(=O)c1c(N)n(CC2CCCO2)c2nc3ccccc3nc12 (stereo not drawn)	5% (inactive)	86.5	92.5% (inactive)	86.5% (inactive)	102% (inactive)	94.7% (inactive)	4.96% (inactive)	89.7%	94.7%	-1.58% (inactive)	-3.17% (inactive)
CC[C@@H]1C(=O)OC[C@@H]1Cc1cncn1C	0% (inactive)	94	107% (inactive)	94% (inactive) and 104% (inactive)	101% (inactive) and 91.9% (inactive)	102% (inactive) and 96% (inactive)	12.4% (inactive) and -2.8% (inactive)	89.8% and 98.8%	102% and 96%		
Cc1oc2ccc(OC(=O)N(C)C)cc2c1C(=O)OC(C)C	0% (inactive)	96	87.5% (inactive)	96% (inactive)	92.4% (inactive)	107% (inactive)	11.3% (inactive)	95.8%	107%	-3.24% (inactive)	10.2% (inactive)
COc1ccccc1OCCCn1cc(C(=O)c2ccco2)c2ccccc21	0% (inactive)	106	96% (inactive)	106% (inactive)	74.9% (inactive)	77.5% (inactive)	-5.27% (inactive)	82.7%	77.5%	-4.73% (inactive)	-5.33% (inactive)
COc1ccccc1N1CCN(Cc2cccc(OC)c2O)CC1	0% (inactive)	89	93% (inactive)	89% (inactive)	118% (inactive)	91.6% (inactive)	5.07% (inactive)	86.6%	91.6%	-5% (inactive)	5.25% (inactive)
Cc1ccc(C)c(NC2=NCCCS2)c1	0% (inactive)	108	89.5% (inactive)	108% (inactive)	91.9% (inactive)	104% (inactive)	11.3% (inactive)	92.9%	104%	-8.08% (inactive)	-1.59% (inactive)
CCCCCCC(N)CC(=O)O (stereo not drawn)	0% (inactive)	106	122% (inactive)	106% (inactive)	95.1% (inactive)	94.8% (inactive)	5.24% (inactive)	89.6%	94.8%	-1.69% (inactive)	-8.17% (inactive)
O=C(CN1C(=O)CN=C(c2ccccc2)c2ccccc21)NCc1ccco1	2% (inactive)	98	100% (inactive)	98% (inactive)	96.7% (inactive)	80.4% (inactive)	-1.24% (inactive)	81.7%	80.4%	-3.42% (inactive)	-5% (inactive)
CN1CCC(OC(=O)C2c3ccccc3Oc3ccccc32)CC1	2% (inactive)	96.5	96% (inactive)	96.5% (inactive)	64.3% (inactive)	86.4% (inactive)	0.945% (inactive)	85.5%	86.4%	-0.39% (inactive)	-5.16% (inactive)
Cc1ccc(S(=O)(=O)Cc2ccc(C(=O)N3CCC4(CC3)OCCO4)o2)cc1	0% (inactive)	75	104% (inactive)	75% (inactive)	103% (inactive)	90.6% (inactive)	-3.13% (inactive)	93.7%	90.6%	7.37% (inactive)	-5.64% (inactive)
COC(=O)c1ccccc1-n1c(C)nc2ccccc2c1=O	4% (inactive)	90	105% (inactive)	90% (inactive)	111% (inactive)	98.5% (inactive)	3.37% (inactive)	95.2%	98.5%	-2.5% (inactive)	-5.97% (inactive)
CCOC(=O)C(O)(c1ccc(N(CC)C(=O)OC)cc1)C(F)(F)F (stereo not drawn)	0% (inactive)	99.5	105% (inactive)	99.5% (inactive)	110% (inactive)	109% (inactive)	20.5% (inactive)	88.3%	109%	-5.53% (inactive)	5.74% (inactive)
COc1cc(/C=N/n2cnnc2)ccc1OC(=O)N(C)C	6% (inactive)	97	96.5% (inactive)	97% (inactive)	99.5% (inactive)	102% (inactive)	9.57% (inactive)	92.7%	102%	-4.21% (inactive)	-2.06% (inactive)
COc1cc(C2NCc3ccccc3-n3cccc32)ccc1O (stereo not drawn)	0% (inactive)	104	102% (inactive)	104% (inactive)	105% (inactive)	101% (inactive)	9.64% (inactive)	90.9%	101%	-5.79% (inactive)	-1.27% (inactive)
Cn1c(=O)cc(OCC(=O)N2CCN(C3CCCCC3)CC2)c2ccccc21	0% (inactive)	87	88% (inactive)	87% (inactive)	82% (inactive)	85.2% (inactive)	3.09% (inactive)	82.1%	85.2%	-1.47% (inactive)	-1.15% (inactive)
CCOP(=S)(OCC)c1ccc(N(C)C)cc1	0% (inactive)	92.5	104% (inactive)	92.5% (inactive)	93.6% (inactive)	78.3% (inactive)	-9.22% (inactive)	87.5%	78.3%	4.29% (inactive)	-12.1% (inactive)
O=C(c1sc2ccccc2c1Cl)N1CCC2(CC1)OCCO2	0% (inactive)	90.5	136% (inactive)	90.5% (inactive)	94.7% (inactive)	109% (inactive)	6.83% (inactive)	102%	109%	0.13% (inactive)	-7.5% (inactive)
Cc1ccc(O)c(CN2CCN(c3ccccc3)CC2)c1	13% (inactive)	94	88.5% (inactive)	94% (inactive)	101% (inactive)	85.5% (inactive)	11.5% (inactive)	74%	85.5%	-8.38% (inactive)	1.33% (inactive)
C=CCn1c(O)c(C(C)=NCc2cccnc2)c(=O)[nH]c1=O	0% (inactive)	104	113% (inactive)	104% (inactive)	88.1% (inactive)	92.2% (inactive)	4.8% (inactive)	87.4%	92.2%	-6.49% (inactive)	-1.33% (inactive)
O=c1[nH]c(=O)n(-c2ccc(F)cc2)c(O)c1C=Nc1ccccc1N1CCCC1	8% (inactive)	97.5	105% (inactive)	97.5% (inactive)	73.9% (inactive)	61.3% (inactive)	-6.94% (inactive)	68.2%	61.3%	-3.55% (inactive)	3% (inactive)
CCN(CC)CCN=Cc1c(O)n(CCC2=CCCCC2)c(=O)[nH]c1=O	5% (inactive)	90.5	86% (inactive)	90.5% (inactive)	62.5% (inactive)	74.7% (inactive)	-11.4% (inactive)	86.1%	74.7%	-5.84% (inactive)	-4.29% (inactive)
CCOc1c(P(=S)(N(C)C)N(C)C)c(C)nn1-c1ccccc1	1% (inactive)	83	120% (inactive)	83% (inactive)	98.6% (inactive)	101% (inactive)	17% (inactive)	84.1%	101%	-2.24% (inactive)	-11% (inactive)
OCC12COC3c4ccccc4C(OC1)N32 (stereo not drawn)	0% (inactive)	110	118% (inactive)	110% (inactive)	94% (inactive)	97.3% (inactive)	4.61% (inactive)	92.7%	97.3%	-5.47% (inactive)	-5.81% (inactive)
CCOC(=O)c1cccc([P+](=O)O)c1	0% (inactive)	92.5	114% (inactive)	92.5% (inactive)	96.3% (inactive)	96.5% (inactive)	-0.595% (inactive)	97.1%	96.5%	3.95% (inactive)	-9.03% (inactive)
CC1CCC(C(=O)NC(C(=O)N2CCC3(CC2)OCCO3)C(C)C)CC1 (stereo not drawn)	3% (inactive)	96.5	98.5% (inactive)	96.5% (inactive)	114% (inactive)	99.5% (inactive)	8.49% (inactive)	91%	99.5%	-6.36% (inactive)	-5.25% (inactive)
CC(C)(C)OC(=O)c1c(N)n(Cc2ccco2)c2nc3ccccc3nc12	3% (inactive)	98.5	76% (inactive)	98.5% (inactive)	62.5% (inactive)	65.4% (inactive)	-9.48% (inactive)	74.8%	65.4%	0.79% (inactive)	-6.13% (inactive)
